# Experimental data collected from several papers.
# Compare with care: the assays were run in different laboratories.
# Organism: Pseudomonas aeruginosa
Structure (SMILES),assay,test system,setting,quantity,value
Cc1ccc(C(=O)C#Cc2ccc(F)c(F)c2)cc1,"microbial growth, absorbance",,"100 µM, 24 h",activity vs control,96%
COc1cc(C=Nc2cccc(O)c2)ccc1O,"microbial growth, disc diffusion",,"2000 µg/mL, 24 h",inhibition zone,14.5 mm
COc1cc(C#CC(=O)CC(C)C)ccc1O,"microbial growth, absorbance",,"100 µM, 24 h",activity vs control,87%
C[C@@H](O)[C@H]1C(=O)N2C(C(=O)O)=C(SCCN=CN)C[C@H]12,"microbial growth, disc diffusion",,"2000 µg/mL, 24 h",inhibition zone,17 mm
COc1cc(C#CC(O)CC(C)C)ccc1O (stereo not drawn),"microbial growth, absorbance",,"100 µM, 24 h",activity vs control,93%
COc1cc(C=Nc2ccc(C)cc2Cl)ccc1O,"microbial growth, disc diffusion",,"2000 µg/mL, 24 h",inhibition zone,12.7 mm
CC(C)NCC(COc1cccc2ccccc12)OC(=O)C=Cc1ccc(O)c(O)c1 (stereo not drawn),"microbial growth, broth dilution",ATCC27853,,MIC,64 µg/mL
Cc1[nH]c(C(=O)Nc2ccc(C(=O)NCc3n[nH]c(=O)o3)cc2N2CCNCC2)c(Cl)c1Cl.Cl,"microbial growth, broth dilution",ATCC27853,,MIC,> 32 µg/mL
CC(C)(O/N=C(\C(=O)N[C@@H]1C(=O)N2C(C(=O)[O-])=C(C[n+]3ccccc3)CS[C@H]12)c1csc(N)n1)C(=O)O,"microbial growth, broth dilution",ATCC27853,20 h,MIC,1 µg/mL
COc1cc(C#CC(=O)C2CCCCC2)ccc1O,"microbial growth, absorbance",,"100 µM, 24 h",activity vs control,80%
CC1CCC(C(C)C)C(OC(=O)C=Cc2ccc(O)c(O)c2)C1 (stereo not drawn),"microbial growth, broth dilution",ATCC27853,,MIC,2 µg/mL
Cc1[nH]c(C(=O)Nc2ccc(C(=O)NCC(=O)O)cc2N2CC[C@@H](N)C2)c(Cl)c1Cl.Cl,"microbial growth, broth dilution",ATCC27853,,MIC,> 32 µg/mL
O=C(C=Cc1ccc(O)c(O)c1)Oc1cccc2cccnc12,"microbial growth, broth dilution",ATCC27853,,MIC,4 µg/mL
Cc1[nH]c(C(=O)Nc2ccc(-c3n[nH]c(=O)o3)cc2N2CCC[C@H](N)C2)c(Cl)c1Cl.Cl,"microbial growth, broth dilution",ATCC27853,,MIC,16 µg/mL
O=C(O)c1cn(C2CC2)c2cc(N3CCNCC3)c(F)cc2c1=O,microbial growth,ATCC27853,,MIC,2 µM
COc1cc(C#CC(O)c2ccccc2)ccc1O (stereo not drawn),"microbial growth, absorbance",,"100 µM, 24 h",activity vs control,82%
Cc1[nH]c(C(=O)Nc2ccc(C(=O)NCc3n[nH]c(=O)o3)cc2N2CCN(C(=O)OC(C)(C)C)CC2)c(Cl)c1Cl,"microbial growth, broth dilution",ATCC27853,,MIC,> 32 µg/mL
CN[C@H](CC(C)C)C(=O)N[C@H]1C(=O)N[C@@H](CC(N)=O)C(=O)N[C@H]2C(=O)N[C@H]3C(=O)N[C@H](C(=O)N[C@H](C(=O)O)c4cc(O)cc(O)c4-c4cc3ccc4O)[C@H](O)c3ccc(c(Cl)c3)Oc3cc2cc(c3O[C@@H]2O[C@H](CO)[C@@H](O)[C@H](O)[C@H]2O[C@H]2C[C@](C)(N)[C@H](O)[C@H](C)O2)Oc2ccc(cc2Cl)[C@H]1O,microbial killing,ATCC47085,,MBC,1000 µg/mL
Cl.N[C@H]1CCN(c2cc(C(=O)NCC(=O)O)ccc2NC(=O)c2cc(Br)c(Br)[nH]2)C1,"microbial growth, broth dilution",ATCC27853,,MIC,> 32 µg/mL
O=C(C=Cc1ccc(O)c(O)c1)Oc1ccccc1,"microbial growth, broth dilution",ATCC27853,,MIC,8 µg/mL
Cc1[nH]c(C(=O)Nc2ccc(C(=O)NCC(=O)O)cc2N2CC[C@@H](NC(=O)OC(C)(C)C)C2)c(Cl)c1Cl,"microbial growth, broth dilution",ATCC27853,,MIC,> 32 µg/mL
COc1cccc(C(=O)C#Cc2ccc(O)c(OC)c2)c1,"microbial growth, absorbance",,"100 µM, 24 h",activity vs control,82%
CC(C)(C)OC(=O)N[C@@H]1CCN(c2cc(C(=O)NCC(=O)O)ccc2NC(=O)c2cc(Br)c(Br)[nH]2)C1,"microbial growth, broth dilution",ATCC27853,,MIC,> 32 µg/mL
COc1cc(C#CC(=O)c2cccc(C)c2)ccc1O,"microbial growth, absorbance",,"10 µM, 24 h",activity vs control,98%
O=C(C=Cc1ccc(O)c(O)c1)OCc1ccccc1,"microbial growth, broth dilution",ATCC27853,,MIC,8 µg/mL
COc1cc(C#CC(=O)c2ccc(C(F)(F)F)cc2)ccc1O,"microbial growth, absorbance",,"10 µM, 24 h",activity vs control,102%
CC(C)(O/N=C(\C(=O)N[C@@H]1C(=O)N2C(C(=O)[O-])=C(C[n+]3ccccc3)CS[C@H]12)c1csc(N)n1)C(=O)O,microbial growth,PAO1,,MIC90,4 µg/mL
